Two molecules from ChEMBL document CHEMBL3244005, “Troponoids. 3. Synthesis and antiallergy activity of N-troponyloxamic acid esters” (J Med Chem, 1979) can be followed below.

Each structure is given as a SMILES string. pIC50: −log10 of the molar value.

The test system of series [1] is Rattus norvegicus. Nature of the series: Antiallergic activity in Sprague-Dawley CD rat assessed as inhibition of passive anaphylaxis-induced hind paw edema at 30 mg/kg, ip relative to control. Format: functional. Particulars: route intraperitoneal. The method in brief: (§1)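 Passive anaphylaxis (reaginic antibody) induced in rat hind paw: serum with reaginic antibody injected into left hind paw; antigen given intravenously 24 h later. Paw volume measured by mercury displacement; activity read as inhibition of paw edema versus controls. Test compounds given ip or po. Inhibition of 35% or more considered significant by Student's t test (p < 0.05).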

Series [2] relates to Rattus norvegicus. Nature of the series: Antiallergic activity in Sprague-Dawley CD rat assessed as inhibition of passive anaphylaxis-induced hind paw edema at 10 mg/kg, ip relative to control. Format: functional. The note with it: route intraperitoneal. The method in brief:
as §1

Series [3] has as its system Rattus norvegicus. Nature of the series: Antiallergic activity in Sprague-Dawley CD rat assessed as inhibition of passive anaphylaxis-induced hind paw edema at 100 mg/kg, po relative to control. Format: functional. The method in brief:
as §1

Series [4] has as its system Rattus norvegicus. The series can be described thus: Antiallergic activity in Sprague-Dawley CD rat assessed as inhibition of passive anaphylaxis-induced hind paw edema at 30 mg/kg, po relative to control. Format: functional. The method in brief:
as §1

Series [5] relates to Rattus norvegicus. The series can be described thus: Antiallergic activity in Sprague-Dawley CD rat passive anaphylaxis model assessed as hind paw edema volume at 10 mg/kg, ip relative to control. Format: functional. Particulars: route intraperitoneal. The method in brief: as §1
In series [6] the test system is Rattus norvegicus. The series can be described thus: Antiallergic activity in Sprague-Dawley CD rat passive anaphylaxis model assessed as hind paw edema volume at 3 mg/kg, ip relative to control. Format: functional. Particulars: route intraperitoneal. The method in brief: as §1
Series [7] concerns Rattus norvegicus. Nature of the series: Antiallergic activity in Sprague-Dawley CD rat passive anaphylaxis model assessed as hind paw edema volume at 1 mg/kg, ip relative to control. Format: functional. Particulars: route intraperitoneal. The method in brief: as §1
The test system of series [8] is Rattus norvegicus. Nature of the series: Antiallergic activity in Sprague-Dawley CD rat passive anaphylaxis model assessed as hind paw edema volume at 30 mg/kg, po relative to control. Format: functional. The method in brief: as §1
In series [9] the test system is Rattus norvegicus. Nature of the series: Antiallergic activity in Sprague-Dawley CD rat passive anaphylaxis model assessed as hind paw edema volume at 10 mg/kg, po relative to control. Format: functional. The method in brief: as §1
Series [10] deals with Rattus norvegicus. Nature of the series: Antiallergic activity in Sprague-Dawley CD rat passive anaphylaxis model assessed as hind paw edema volume at 3 mg/kg, po relative to control. Format: functional. The method in brief:
as §1

The subject of series [11] is Rattus norvegicus. Nature of the series: Antiallergic activity in Sprague-Dawley CD rat assessed as inhibition of passive anaphylaxis-induced hind paw edema at 3 mg/kg, ip relative to control. The note with it: Rattus norvegicus, Sprague-Dawley CD, ip, route intraperitoneal. Format: functional. The method in brief: as §1
Series [12] deals with Rattus norvegicus. Nature of the series: Antiallergic activity in Sprague-Dawley CD rat assessed as inhibition of passive anaphylaxis-induced hind paw edema at 1 mg/kg, ip relative to control. The note with it: route intraperitoneal. Format: functional. The method in brief:
as §1

Series [13] deals with Rattus norvegicus. The series can be described thus: Antiallergic activity in Sprague-Dawley CD rat assessed as inhibition of passive anaphylaxis-induced hind paw edema at 10 mg/kg, po relative to control. Format: functional. The method in brief: as §1
In series [14] the test system is Rattus norvegicus. The series can be described thus: Antiallergic activity in Sprague-Dawley CD rat assessed as inhibition of passive anaphylaxis-induced hind paw edema at 3 mg/kg, po relative to control. Format: functional. The method in brief: as §1
The subject of series [15] is Serum. The series can be described thus: Drug metabolism in serum of Sprague-Dawley CD rat passive anaphylaxis model at 0.23 mmol/kg, iv. Format: ADME, cell-free. The method in brief: (§2)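 Rats given an iv bolus of 0.23 mmol/kg. Serum separated by centrifugation and stored frozen. Drug-derived material in serum quantified over time by UV measurement of 2-aminotropone. For 14C-labelled ester (label in ethyl group or oxalyl carbonyls), radioactivity counted in 0.2 mL serum after tissue-solubiliser digestion and scintillation fluid addition.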

The test system of series [16] is Serum. Nature of the series: Drug metabolism in serum of Sprague-Dawley CD rat passive anaphylaxis model assessed as 2-[(Carboxycarbonyl)amino]-2,4,6-cycloheptatrien-l-one level at 0.23 mmol/kg, iv. Format: ADME, cell-free. The method in brief:
as §2

In series [17] the test system is Serum. Nature of the series: Drug metabolism in serum of Sprague-Dawley CD rat passive anaphylaxis model assessed as 2-aminotropone level at 0.23 mmol/kg, iv. Format: ADME, cell-free. The method in brief: as §2
A further series has as its system Blood. Nature of the series: Drug metabolism in blood of Sprague-Dawley CD rat passive anaphylaxis model at 0.23 mmol/kg, iv. Format: ADME, tissue-based. The method in brief:
as §2

Series [18] has as its system Rattus norvegicus. The series can be described thus: Drug metabolism in po dosed Sprague-Dawley CD rat passive anaphylaxis model assessed as 2-aminotropone level. Format: ADME, organism-based. The note with it: in vivo.
Series [19] can be described thus: Inhibition of beef heart PDE assessed as cyclic AMP level. Also noted: species or system Bos taurus. The method in brief: (§3)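 PDE from beef heart or guinea pig lung assayed by earlier-described methods; protein measured by Lowry method. IC50 taken from a plot of percent inhibition vs log inhibitor concentration, as the concentration giving 50% reduction in reaction velocity relative to uninhibited controls.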

A short description of series [20]: Inhibition of guinea pig lung PDE assessed as cyclic AMP level. Set-up: species or system Cavia porcellus. The method in brief: as §3
For series [21], the species on record is Cavia porcellus. The series can be described thus: Stimulation of guinea pig lung adenylate cyclase activity at 1 x 10^-4 M after 15 mins relative to control.
The species named for series [22] is Cavia porcellus. Nature of the series: Stimulation of guinea pig lung adenylate cyclase activity at 1 x 10^-5 M after 15 mins relative to control.
Series [23] relates to Rattus norvegicus. Nature of the series: Antiallergic activity in Sprague-Dawley CD rat passive anaphylaxis model assessed as hind paw edema volume at 5 mg/kg, ip relative to control. Format: functional. Particulars: route intraperitoneal. The method in brief: as §1
Series [24] relates to Rattus norvegicus. The series can be described thus: Antiallergic activity in Sprague-Dawley CD rat passive anaphylaxis model assessed as hind paw edema volume at 2 mg/kg, ip relative to control. Format: functional. The note with it: route intraperitoneal. The method in brief:
as §1

In series [25] the test system is Rattus norvegicus. The series can be described thus: Antiallergic activity in Sprague-Dawley CD rat assessed as inhibition of passive anaphylaxis-induced hind paw edema at 5 mg/kg, ip relative to control. Format: functional. The note with it: route intraperitoneal. The method in brief:
as §1

Series [26] deals with Rattus norvegicus. The series can be described thus: Antiallergic activity in Sprague-Dawley CD rat assessed as inhibition of passive anaphylaxis-induced hind paw edema at 2 mg/kg, ip relative to control. Format: functional. Particulars: route intraperitoneal. The method in brief: as §1
[27] abbreviates: Rattus norvegicus, Sprague-Dawley CD, ip.
Where [28] appears, read: Rattus norvegicus, Sprague-Dawley CD, po.

As to `CCOC(=O)C(=O)Nc1cccccc1=O`, the inhibition in vivo at 30 mg/kg in the series on Rattus norvegicus [1] (setting [27]) turned out to be 84%; in the series with Rattus norvegicus [4] (setting [28]), 79%. The inhibition in vivo at 10 mg/kg stood at 80% with Rattus norvegicus [2] (setting [27]) and 75% in the series with Rattus norvegicus [13] (setting [28]). In the series with Rattus norvegicus [3] (setting [28]), the inhibition in vivo at 100 mg/kg stood at 91%. For the same molecule, the Activity in the series with Rattus norvegicus [5] came out at 0.22 mL; with Rattus norvegicus [6], 0.41 mL; in the series with Rattus norvegicus [7], 0.95 mL; with Rattus norvegicus [8] it was 0.17 mL; in the series on Rattus norvegicus [9], 0.24 mL; with Rattus norvegicus [10], 0.47 mL. The values for the Activity in the series filed under Cavia porcellus [21] and in the series filed under Cavia porcellus [22] were 7% and 0%, respectively. Further, the results for the inhibition in vivo at 3 mg/kg with Rattus norvegicus [11] and in the series on Rattus norvegicus [14] (setting [28]) were 62% and 50%, respectively. In the series with Rattus norvegicus [12], the inhibition in vivo at 1 mg/kg came to 16%. Further, the Drug metabolism result was “metabolite_detected” with Serum [15]; “metabolite_detected” in the series on Serum [16]; “metabolite_notdetected” in the series on Serum [17]; “metabolite_detected” with Blood; “metabolite_detected” in the series with Rattus norvegicus [18]. Also, the negative-log IC50 (pIC50) in series [19] was 2.82; in [20], 2.71.

In the case of `O=C([O-])C(=O)Nc1cccccc1=O.[K+]`, the “inhibition (INH)” value with Rattus norvegicus [1] amounted to 75%; in the series on Rattus norvegicus [2], 70%; in the series on Rattus norvegicus [3], 68%; in the series with Rattus norvegicus [4], 53%; in the series with Rattus norvegicus [13] it was 31%; with Rattus norvegicus [14], 35%. For the same molecule, the Activity came to 0.36 mL in the series on Rattus norvegicus [5]; 0.69 mL in the series with Rattus norvegicus [23]; 0.69 mL in the series on Rattus norvegicus [24]; 0.44 mL with Rattus norvegicus [8]; 0.66 mL with Rattus norvegicus [9]; 0.61 mL with Rattus norvegicus [10]. The inhibition in vivo at 5 mg/kg in the series on Rattus norvegicus [25] is 46%. Besides, the inhibition in vivo at 2 mg/kg in the series on Rattus norvegicus [26] amounted to 46%. Moreover, the pIC50 in series [19] was 2.29; in series [20] it was 2.30.

Broadly, the inhibition in vivo is how much of the control response was suppressed. As usually defined, the pIC50 is the negative decadic logarithm of the IC50, by convention in mol/L.
